# Assay results taken from ChEMBL document CHEMBL1156332, “Polysubstituted pyrazoles, part 6. Synthesis of some 1-(4-chlorophenyl)-4-hydroxy-1H-pyrazol-3-carbonyl derivatives linked to nitrogenous heterocyclic ring systems as potential antitumor agents” (2010).
# Active and inactive are the calls of the source. No cut-off for these calls is given here.
# Columns and labels:
# Type in all cases: functional
# [1] = tested on: RPMI-8226; assay: Growth inhibition of human RPMI8226 cells after 48 hrs by sulforhodamine B assay; settings: RPMI-8226, 48 h
# How it was run: (§1)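 NCI 60-line panel, five concentrations (0.01–100 µM) from DMSO stock diluted in medium with gentamicin. Cells were plated 24 h before dosing, with time-zero plates fixed at drug addition, then exposed 48 h at 37 °C, 5% CO₂. Adherent cells were fixed with cold TCA (10% final) and suspension cells with 16% TCA. Staining used 0.4% SRB, solubilised in 10 mM Tris and read at 515 nm. GI₅₀ was taken from log concentration–% growth curves.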
# [2] = tested on: OVCAR-5; assay: Growth inhibition of human OVCAR5 cells after 48 hrs by sulforhodamine B assay; settings: OVCAR-5, 48 h; how it was run: as §1
# [3] = tested on: MDA-MB-468; assay: Growth inhibition of human MDA-MB-468 cells after 48 hrs by sulforhodamine B assay; settings: MDA-MB-468, 48 h; how it was run: as §1
# [4] = tested on: SN12C; assay: Growth inhibition of human SN12C cells after 48 hrs by sulforhodamine B assay
# How it was run: (§2)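 Adherent lines plated and held 24 h at 37 °C, 5% CO2, 100% humidity; time-zero plates TCA-fixed at drug addition. Drugs from DMSO stocks were made into five concentrations by 10-fold or half-log serial dilution and applied for 48 h continuous exposure. Cells were fixed with cold TCA (10% final) for 60 min at 4 °C, then stained with 0.4% SRB in 1% acetic acid for 10 min. Dye was solubilized in 10 mM Tris base and read at 515 nm. GI50 was taken from log concentration–growth curves.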
# [5] = tested on: EKVX; assay: Growth inhibition of human EKVX cells after 48 hrs by sulforhodamine B assay; how it was run: as §1
# [6] = tested on: U-251; assay: Growth inhibition of human U251 cells after 48 hrs by sulforhodamine B assay; settings: U-251, 48 h; how it was run: as §2
# [7] = tested on: HCT-116; assay: Growth inhibition of human HCT116 cells after 48 hrs by sulforhodamine B assay; settings: HCT-116, 48 h; how it was run: as §1
# [8] = tested on: OVCAR-3; assay: Growth inhibition of human OVCAR-3 cells after 48 hrs by sulforhodamine B assay; settings: OVCAR-3, 48 h; how it was run: as §1
# [9] = tested on: HL-60(TB); assay: Growth inhibition of human HL-60(TB) cells after 48 hrs by sulforhodamine B assay; settings: HL-60, 48 h
# How it was run: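 NCI 60-cell panel. Cells were preincubated 24 h at 37 °C in 5% CO2, then time-zero plates were TCA-fixed. Drugs were dissolved in DMSO and given at five concentrations (10-fold or half-log dilutions) for 48 h. Suspension cells were fixed with TCA (16% final), stained with 0.4% SRB and read at 515 nm. GI50 is the concentration giving 50% decrease in net growth, taken from log concentration–growth curves.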
# [10] = tested on: OVCAR-8; assay: Growth inhibition of human OVCAR8 cells after 48 hrs by sulforhodamine B assay; settings: OVCAR-8, 48 h; how it was run: as §1
# [11] = Growth inhibition of human NCI-H322 cells after 48 hrs by sulforhodamine B assay; settings: NCI-H322, 48 h; how it was run: as §1
# [12] = tested on: MOLT-4; assay: Growth inhibition of human MOLT4 cells after 48 hrs by sulforhodamine B assay; settings: MOLT-4, 48 h; how it was run: as §1
# [13] = tested on: SR; assay: Growth inhibition of human SR cells after 48 hrs by sulforhodamine B assay
# How it was run: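 Suspension leukemia line pre-incubated 24 h at 37 °C, 5% CO2; time-zero plates fixed at drug addition. Five drug concentrations were made by serial dilution from DMSO stocks and applied for 48 h. Settled cells were fixed with 80% TCA (16% final), stained with 0.4% SRB in 1% acetic acid, solubilized in 10 mM Tris base, and read at 515 nm. GI50 = concentration giving 50% decrease in net growth.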
# [14] = tested on: UO-31; assay: Growth inhibition of human UO31 cells after 48 hrs by sulforhodamine B assay; settings: UO-31, 48 h; how it was run: as §2
# [15] = Growth inhibition of human Hs 578T cells after 48 hrs by sulforhodamine B assay; how it was run: as §1
# [16] = tested on: HOP-62; assay: Growth inhibition of human HOP62 cells after 48 hrs by sulforhodamine B assay; settings: HOP-62, 48 h; how it was run: as §1
# [17] = tested on: A498; assay: Growth inhibition of human A498 cells after 48 hrs by sulforhodamine B assay; settings: A498, 48 h; how it was run: as §1
# [18] = tested on: A549; assay: Growth inhibition of human A549 cells after 48 hrs by sulforhodamine B assay; settings: A549, 48 h; how it was run: as §1
# [19] = Cytotoxicity against human melanoma cells after 48 hrs by sulforhodamine B assay; settings: Melanoma cell; for CC50: read-out: LC50 (the source's name)
# How it was run: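 NCI five-dose screen: about 60 human tumour lines grouped into nine subpanels were plated and incubated 24 h before dosing. Compounds went in as DMSO stock and were diluted in medium to five final concentrations (0.01–100 µM). Exposure was 48 h continuous at 37 °C, 5% CO₂, followed by TCA fixation and SRB staining read at 515 nm. Per-line GI₅₀, TGI and LC₅₀ came from log concentration–% growth curves, averaged per subpanel as MG-MID.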
# [20] = tested on: TK-10; assay: Growth inhibition of human TK10 cells after 48 hrs by sulforhodamine B assay; settings: TK-10, 48 h; how it was run: as §2
# [21] = tested on: NCI-H23; assay: Growth inhibition of human NCI-H23 cells after 48 hrs by sulforhodamine B assay; settings: NCI-H23, 48 h; how it was run: as §1
# [22] = tested on: PC-3; assay: Growth inhibition of human PC3 cells after 48 hrs by sulforhodamine B assay; settings: PC-3, 48 h; how it was run: as §1
# [23] = tested on: SK-MEL-2; assay: Growth inhibition of human SK-MEL-2 cells after 48 hrs by sulforhodamine B assay; how it was run: as §2
# [24] = tested on: UACC-62; assay: Growth inhibition of human UACC62 cells after 48 hrs by sulforhodamine B assay; settings: UACC-62, 48 h; how it was run: as §2
# [25] = tested on: HCT-15; assay: Growth inhibition of human HCT15 cells after 48 hrs by sulforhodamine B assay; settings: HCT-15, 48 h; how it was run: as §1
# [26] = tested on: UACC-257; assay: Growth inhibition of human UACC257 cells after 48 hrs by sulforhodamine B assay; settings: UACC-257, 48 h; how it was run: as §2
Compound,GI50 [1],GI50 [2],GI50 [3],GI50 [4],GI50 [5],GI50 [6],GI50 [7],GI50 [8],GI50 [9],GI50 [10],GI50 [11],GI50 [14],GI50 [15],GI50 [16],GI50 [17],GI50 [18],GI50 [19],TGI [19],CC50 [19],GI50 [20],also measured
N#Cc1cnn(C(=O)c2nn(-c3ccc(Cl)cc3)cc2O)c1N,210 nM,640 nM,950 nM,350 nM,380 nM,290 nM,260 nM,550 nM,330 nM,480 nM,440 nM,300 nM,190 nM,340 nM,170 nM,200 nM,460 nM,11900 nM,65000 nM,280 nM,"GI50 [12]: 290 nM; GI50 [13]: 280 nM; GI50 [21]: 370 nM; GI50 [22]: 330 nM; GI50 ([23]; SK-MEL-2, 48 h): 910 nM; GI50 [24]: 300 nM; GI50 [25]: 340 nM; GI50 [26]: 560 nM"
CC1=NN(C(=O)c2nn(-c3ccc(Cl)cc3)cc2O)C(=O)C1,1660 nM,3320 nM,4570 nM,1420 nM,2210 nM,410 nM,680 nM,1210 nM,1170 nM,1490 nM,850 nM,670 nM,280 nM,1330 nM,450 nM,820 nM,1820 nM,70500 nM,93600 nM,790 nM,GI50 [12]: 1870 nM; GI50 [13]: 420 nM; GI50 [21]: 2900 nM; GI50 [24]: 1800 nM; GI50 [25]: 680 nM; GI50 [26]: 1060 nM
Cc1c2c(nn1C(=O)c1nn(-c3ccc(Cl)cc3)cc1O)-c1ccccc1CC2,38 nM,72 nM,262 nM,41 nM,71 nM,31 nM,34 nM,99 nM,51 nM,53 nM,54 nM,99 nM,21 nM,44 nM,24 nM,34 nM,140 nM,52100 nM,86400 nM,33 nM,"GI50 [12]: 43 nM; GI50 [21]: 41 nM; GI50 [22]: 37 nM; GI50 ([23]; SK-MEL-2, 48 h): 5540 nM; GI50 [24]: 51 nM; GI50 [25]: 52 nM; GI50 [26]: 210 nM"
O=C1CC(=O)N(C(=O)c2nn(-c3ccc(Cl)cc3)cc2O)N1,380 nM,8080 nM,720 nM,500 nM,850 nM,180 nM,340 nM,930 nM,770 nM,640 nM,530 nM,550 nM,190 nM,510 nM,110 nM,360 nM,1600 nM,50100 nM,85200 nM,350 nM,GI50 [12]: 410 nM; GI50 [13]: 260 nM; GI50 [21]: 490 nM; GI50 [22]: 360 nM; GI50 [23]: inactive; GI50 [24]: 390 nM; GI50 [25]: 490 nM; GI50 [26]: 1860 nM
Cc1cc(C)n(C(=O)c2nn(-c3ccc(Cl)cc3)cc2O)n1,3340 nM,4980 nM,8900 nM,3370 nM,4870 nM,2680 nM,3420 nM,1270 nM,3960 nM,5960 nM,6170 nM,3010 nM,3210 nM,5210 nM,2900 nM,3720 nM,4950 nM,71400 nM,92800 nM,4710 nM,GI50 [13]: inactive; GI50 [21]: 3310 nM; GI50 [22]: 7050 nM; GI50 [24]: 3460 nM; GI50 [25]: 3530 nM; GI50 [26]: 16600 nM
O=C(c1nn(-c2ccc(Cl)cc2)cc1O)n1nc(-c2ccco2)cc1C(F)(F)F,1420 nM,2600 nM,4660 nM,5180 nM,1990 nM,5860 nM,2000 nM,1720 nM,2420 nM,1880 nM,830 nM,3840 nM,640 nM,1980 nM,8710 nM,7230 nM,4140 nM,63700 nM,89400 nM,1450 nM,"GI50 [12]: 2550 nM; GI50 [21]: 5590 nM; GI50 [22]: 26300 nM; GI50 ([23]; SK-MEL-2, 48 h): 3820 nM; GI50 [24]: 2160 nM; GI50 [25]: 1440 nM; GI50 [26]: 2670 nM"
